From ChEMBL document CHEMBL1137471, “Dihydroxypyridopyrazine-1,6-dione HIV-1 integrase inhibitors” (Bioorg Med Chem Lett, 2007)

Experiments:
[1] = target: Human immunodeficiency virus type 1 integrase (Human immunodeficiency virus 1, UniProt Q7ZJM1); assay: Inhibition of HIV1 recombinant integrase strand transfer activity
Summary of the method: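 Strand transfer by recombinant HIV-1 integrase (0.1 µM) preassembled on immobilized oligonucleotides. Inhibition is relative to a no-inhibitor control run in quadruplicate and averaged, with background subtracted. IC50 given as mean of three experiments with standard deviation.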

[2] = test system: Human immunodeficiency virus 1; assay: Antiviral activity against HIV1 3B infected in human MT4 cells assessed as inhibition of replication after 3 days by ELISA; format: functional; conditions: Human immunodeficiency virus 1, 3B, MT4, 72 h; read-out: CIC95
MT4 = assay: Cytotoxicity against human MT4 cells upto 20 uM after 24 hrs; format: cell-based; conditions: mt4, 24 h
Rattus norvegicus = species on record: Rattus norvegicus; assay: Plasma concentration in rat after 2 to 24 hrs; format: ADME, organism-based; conditions: in vivo
Summary of the method: (§1)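 Rats dosed orally at 10 mg/kg as a solution in 1% aqueous methylcellulose. Plasma sampled through 24 h.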

[3] = Bioavailability in rat at 10 mg/kg, po; format: ADME, organism-based; conditions: in vivo; summary of the method: as §1
Liver microsomes [4] = assay: Protein binding in human liver microsomes per 60 mins in presence of NADPH; format: ADME, Microsome; conditions: 1 h
Summary of the method: (§2)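 [14C]-labelled compound incubated with rat or human liver microsomes, with or without NADPH. Irreversibly bound radioactivity expressed as pmol equiv/mg/60 min.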

Plasma [5] = assay: Protein binding in rat plasma after 2 hrs; format: ADME, cell-free
Summary of the method: (§3)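 [14C]-labelled compound given to rats in vivo. Irreversibly bound radioactivity measured in plasma and liver at 2, 6 and 24 h, expressed as pmol equiv/mg protein.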

Plasma [6] = assay: Protein binding in rat plasma after 6 hrs; format: ADME, cell-free; summary of the method: as §3
Liver [7] = assay: Protein binding in rat liver after 6 hrs; format: ADME, tissue-based; summary of the method: as §3
Liver microsomes [8] = assay: Protein binding in human liver microsomes per 60 mins in absence of NADPH; format: ADME, Microsome; conditions: 1 h; summary of the method: as §2
Liver microsomes [9] = assay: Protein binding in rat liver microsomes per 60 mins in absence of NADPH; format: ADME, Microsome; conditions: 1 h; summary of the method: as §2
Liver [10] = assay: Protein binding in rat liver after 24 hrs; format: ADME, tissue-based; summary of the method: as §3
Plasma [11] = assay: Protein binding in rat plasma after 24 hrs; format: ADME, cell-free; summary of the method: as §3
Liver [12] = assay: Protein binding in rat liver after 2 hrs; format: ADME, tissue-based; summary of the method: as §3
Liver microsomes [13] = assay: Protein binding in rat liver microsomes per 60 mins in presence of NADPH; format: ADME, Microsome; conditions: 1 h; summary of the method: as §2

Sequence of Human immunodeficiency virus type 1 integrase (Q7ZJM1 whole entry): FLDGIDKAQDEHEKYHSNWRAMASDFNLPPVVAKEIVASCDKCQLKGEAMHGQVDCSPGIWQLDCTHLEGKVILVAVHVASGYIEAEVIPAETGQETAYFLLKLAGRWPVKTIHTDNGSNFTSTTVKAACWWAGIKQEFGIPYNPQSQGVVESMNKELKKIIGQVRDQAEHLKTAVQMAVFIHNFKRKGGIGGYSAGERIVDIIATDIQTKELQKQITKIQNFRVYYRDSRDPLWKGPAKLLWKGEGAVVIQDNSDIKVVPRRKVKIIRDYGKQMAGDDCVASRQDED

## O=C1c2c(O)c(O)cc(=O)n2CCN1Cc1ccccc1
[1]
  IC50: 230 nM
[2]
  IC95: 2500 nM
MT4
  Activity: Non-toxic

## O=C1c2c(O)c(O)cc(=O)n2CCN1Cc1ccc(F)cc1
[1]
  IC50: 100 nM
Rattus norvegicus
  concentration: 500 nM
[2]
  IC95: 310 nM
[3]
  bioavailability: 69%
MT4
  Activity: Non-toxic

## O=c1c2c(O)c(O)cc(=O)n2ccn1Cc1ccc(F)cc1
[1]
  IC50: 40 nM

## O=C1c2c(O)c(O)c(Br)c(=O)n2CCN1Cc1ccc(F)cc1
[1]
  IC50: 30 nM
[2]
  IC95: 1000 nM
MT4
  Activity: Non-toxic

## O=C1c2c(O)c(O)cc(=O)n2CCN1Cc1ccccc1Cl
[1]
  IC50: 370 nM
[2]
  IC95: > 1000 nM
MT4
  Activity: Non-toxic

## N#Cc1c(O)c(O)c2n(c1=O)CCN(Cc1ccc(F)cc1)C2=O
[1]
  IC50: 20 nM
[2]
  IC95: > 1000 nM
MT4
  Activity: Non-toxic

## O=C1c2c(O)c(O)cc(=O)n2CCN1Cc1ccc(Cl)cc1
[1]
  IC50: 380 nM
[2]
  IC95: 1000 nM
MT4
  Activity: Non-toxic

## O=C1c2c(O)c(O)c(I)c(=O)n2CCN1Cc1ccc(F)cc1
[1]
  IC50: 20 nM
[2]
  IC95: > 1000 nM
MT4
  Activity: Non-toxic

## O=C1c2[14c](O)[14c](O)cc(=O)n2CCN1Cc1ccc(F)cc1
Liver microsomes [4]
  Activity: 19.6 pmolequiv/mg
Plasma [5]
  PPB: < 5 pmolequiv/mg
Plasma [6]
  PPB: < 5 pmolequiv/mg
Liver [7]
  PPB: < 5 pmolequiv/mg
Liver microsomes [8]
  Activity: 15.2 pmolequiv/mg
Liver microsomes [9]
  Activity: 24.7 pmolequiv/mg
Liver [10]
  PPB: < 5 pmolequiv/mg
Plasma [11]
  PPB: < 5 pmolequiv/mg
Liver [12]
  PPB: < 5 pmolequiv/mg
Liver microsomes [13]
  Activity: 24.2 pmolequiv/mg

## O=C1c2c(O)c(O)cc(=O)n2CCN1Cc1ccc(F)c(Cl)c1
[1]
  IC50: 40 nM
[2]
  IC95: 250 nM
MT4
  Activity: Non-toxic

## O=C1c2c(O)c(O)cc(=O)n2CCN1Cc1cccc(Cl)c1
[1]
  IC50: 40 nM
[2]
  IC95: 500 nM
MT4
  Activity: Non-toxic

## O=C1c2c(O)c(O)cc(=O)n2CCCN1Cc1ccc(F)cc1
[1]
  IC50: 1040 nM
